Experimental data as given in PubChem BioAssay AID2237 (Johns Hopkins Ion Channel Center, 2010).
The campaign covered roughly 310,000 compounds. About 1,500 (0.48%) were called active. The sample holds actives, similar compounds and a random draw of the others, so the mix is not that of the screen.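 The calls were made as follows: active = B-score above 5 SD of library B-scores, and initial fluorescence ratio not above library mean plus 5 SD; inactive = the rest.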

target: Short transient receptor potential channel 4 (Mus musculus) (UniProt Q9QUQ5); assay: TRPC4 cation channel opening, calcium rise – Fluo4 calcium, HEK293 TRPC4beta/mu-opioid cells, primary screen (AID 2237); settings: Fluo4 calcium fluorescence, at 10 µM; stronger effect = higher value;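 as to B-score: positive B-score marks a calcium rise read as TRPC4 activation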
Summary of the method: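 System – HEK293 cells stably co-expressing mouse TRPC4beta and mu-opioid receptor · Signal – Fluo4 calcium-sensitive dye fluorescence, kinetic, 1 Hz baseline · Benchmarks – buffer (low) and maximal DAMGO (high) · Read-out – B score of integrated fluorescence ratio per well · Incubation – dye loading 45 min room temperature, 110 s kinetic read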

Short transient receptor potential channel 4 (Mus musculus), sequence (Q9QUQ5 whole entry, looked up): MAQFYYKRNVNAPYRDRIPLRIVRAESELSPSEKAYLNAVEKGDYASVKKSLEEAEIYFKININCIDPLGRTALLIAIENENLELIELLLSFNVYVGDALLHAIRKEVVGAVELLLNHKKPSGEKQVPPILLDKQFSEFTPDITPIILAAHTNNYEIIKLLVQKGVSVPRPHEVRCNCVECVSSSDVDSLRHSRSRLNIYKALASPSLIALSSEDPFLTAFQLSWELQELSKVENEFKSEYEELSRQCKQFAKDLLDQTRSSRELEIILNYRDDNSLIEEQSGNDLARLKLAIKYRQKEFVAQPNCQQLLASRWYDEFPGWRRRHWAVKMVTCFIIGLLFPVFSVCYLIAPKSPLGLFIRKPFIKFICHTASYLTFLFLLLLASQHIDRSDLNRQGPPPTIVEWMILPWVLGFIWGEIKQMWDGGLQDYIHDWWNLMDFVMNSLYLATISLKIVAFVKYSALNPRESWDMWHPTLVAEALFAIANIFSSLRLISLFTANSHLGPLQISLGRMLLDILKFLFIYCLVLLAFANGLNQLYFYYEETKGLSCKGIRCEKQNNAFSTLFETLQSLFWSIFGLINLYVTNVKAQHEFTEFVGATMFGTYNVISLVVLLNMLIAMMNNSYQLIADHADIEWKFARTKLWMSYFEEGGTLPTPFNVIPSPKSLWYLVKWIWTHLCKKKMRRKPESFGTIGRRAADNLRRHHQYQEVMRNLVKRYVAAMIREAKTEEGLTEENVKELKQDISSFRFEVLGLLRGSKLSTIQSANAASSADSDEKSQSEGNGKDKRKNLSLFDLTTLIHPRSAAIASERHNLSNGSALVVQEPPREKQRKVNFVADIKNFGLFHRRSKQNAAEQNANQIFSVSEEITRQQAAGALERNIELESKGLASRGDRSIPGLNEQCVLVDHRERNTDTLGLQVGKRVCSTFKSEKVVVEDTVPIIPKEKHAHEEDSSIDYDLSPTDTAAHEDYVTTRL

Compound	B-score
N[C@@H](Cc1ccccc1)C(=O)N1CCC(C(=O)NCC(=O)Nc2ccc(F)cc2)CC1	inactive
c1ccc(C2CCC(N3CCC(N4CCCCC4)CC3)CC2)cc1 (centres undefined)	123 (active)
CS(=O)(=O)N(CC(=O)Nc1ccc(Cl)c(Cl)c1)C1CCCCC1	inactive
COn1c(-c2ccc(Cl)cc2Cl)nc2ncccc21	inactive
Cn1c(CCNS(=O)(=O)c2ccc(F)cc2)nnc1SCc1cccnc1	inactive
CCCCC(=O)NNC(=S)NC(=O)C(c1ccccc1)c1ccccc1	152 (active)
CC(CN1CCCCC1)c1ccccc1 (centres undefined)	inactive
CCC(C)(C)NC(=O)C(c1ccc(O)cc1)N(Cc1ccco1)C(=O)CCC(=O)Nc1ccccn1 (centres undefined)	inactive
CN(C)CCNC(=O)Cc1ccc([N+](=O)[O-])cc1	inactive
Cc1ccc(OCC(=O)NC(C)c2ccccc2)cc1C (centres undefined)	inactive
CCCCSc1[nH]c(=O)c(C(=O)OCC)cc1C#N	56 (active)
Cc1ccc(CNC(=O)c2c(-c3ccccc3)noc2C)cc1	inactive
CC1CCCN(CCOCCOc2ccccc2-c2ccccc2)C1 (centres undefined)	54 (active)
COc1ccc(C2CC(c3ccc(Cl)cc3Cl)Nc3nc(N)nn32)cc1OC (centres undefined)	inactive
CN1CCN(C(=O)CCc2ncc(C(F)(F)F)cc2Cl)CC1	inactive
O=C(C1=C[C@H](C2CC2)C[C@H](OCc2ccc(CO)cc2)O1)N1CCN(Cc2ccccc2)CC1	inactive
CCOc1ccc(C(=O)NC2CCN(S(=O)(=O)CC)CC2)cc1	inactive
CCOCCCNC(=O)C(=O)NCCCOCC	inactive
CN(C)CCCN(C(=O)c1ccc(S(=O)(=O)N2CCCCCC2)cc1)c1nc2ccc(Br)cc2s1	inactive
Cc1cc(N2CCN(c3ccc(F)cc3)CC2)n2ncnc2n1	inactive
NC(=O)c1cc2ccccc2o/c1=N/NC(=O)c1cccc(F)c1	inactive
CC(C)(C)[C@H]1C=C(C(=O)NCc2ccccc2)O[C@@H](OCc2ccc(CO)cc2)C1	136 (active)
CCOc1ccccc1C1CC(c2ccccc2)Nc2nc(N)nn21 (centres undefined)	inactive
CCN(CC)c1ccc(NC(=O)C2CCC(CNc3c(N4CCCC4)c(=O)c3=O)CC2)c(C)c1 (centres undefined)	inactive
COC(=O)C1CCCCN1C(=O)c1ccc(OC2CCN(C(C)=O)CC2)c(OC)c1 (centres undefined)	inactive
CCNc1nc(SCCOc2ccccc2)nc(N(C)C)n1	inactive

Compound	B-score
COc1ccc(C(=O)NC2CCN(C(=S)NCCc3ccccc3)CC2)cc1	inactive
Cc1ccc(CC2CC(=O)N(c3cc(C)ccc3C)C2=O)cc1 (centres undefined)	inactive
CCc1ccc(-c2nn(-c3ccccc3)cc2CSC(=N)N)cc1	260 (active)
O=C(CNC(=O)COc1ccccc1)NCCc1ccccn1	inactive
CCOc1ccc(N(CC(=O)NCCOc2ccccc2OC)S(=O)(=O)c2ccccc2)cc1	inactive
c1ccc(C[C@H]2CNCCN2CCC23CC4CC(CC(C4)C2)C3)cc1	inactive
CCCOc1ccc(Cc2c(O)nc(N)[nH]c2=O)cc1C	inactive
CCOc1ccc(CC(=O)NC2CCN(Cc3ccccc3)CC2)cc1	inactive
COc1ccc(NC(=O)CN(C)C(=O)c2ccc(COc3ccccc3)o2)cc1	inactive
Cc1ccc(S(=O)(=O)N(Cc2cc3ccccc3[nH]c2=O)CC2CCCO2)cc1 (centres undefined)	inactive
CC(=O)OC(C)C[N+](C)(C)C (centres undefined)	57 (active)
CCN(CC(=O)NCc1cccs1)C(=O)c1ccc(OC)c(S(=O)(=O)N2CCOCC2)c1	inactive
CC12CCC(C(=O)N(NC(=O)c3ccccc3O)C1=O)C2(C)C (centres undefined)	inactive
CC(NC(=O)C(C)(C)C)C(c1cccs1)N1CCN(Cc2ccccc2)CC1 (centres undefined)	inactive
CC(O)CN(Cc1ccc(Cl)cc1)CC(C)O (centres undefined)	inactive
CCc1ccc(C(CNc2nc(C(F)(F)F)nc3ccccc23)N(C)C)cc1 (centres undefined)	51 (active)
COC(=O)c1sc(-c2ccc(C(C)(C)C)cc2)cc1NC(=O)/C=C/C(=O)O	inactive
CCN(CC)c1ccc2cc(C(N)=O)/c(=N\NC(=O)c3ccncc3)oc2c1	79 (active)
O=C1CCN(C(=O)Nc2ccccc2)N1	inactive
c1ccc(-c2ccccc2OCCN2CCCCC2)cc1	inactive
COc1ccc(C(=O)NC(=S)NNC(=O)CCc2ccccc2)cc1	96 (active)
CCCn1c(C2CCCN2c2nc(-c3ccc(OC)cc3)cs2)nc2ccccc21 (centres undefined)	70 (active)
CN(C)C(=O)N1CCNCC1	inactive
CC(=O)N1CC2(C)CN(C(C)=O)CC(C)(C1)C2=O	inactive
COc1cc(C(=O)Nn2c(CC(C)C)nc3ccccc3c2=O)cc(OC)c1OC	inactive
CN(CCc1cn[nH]c1)C(=O)CC1C(=O)NCCN1Cc1cccc(Oc2ccccc2)c1 (centres undefined)	inactive

Compound	B-score
Cc1ccc(C23CC4CC(CC(C(=O)NCC(=O)O)(C4)C2)C3)cc1	inactive
O=C(COc1cc(Cl)c(Cl)cc1Cl)NCCc1ccccn1	85 (active)
OCCNCc1cccc(OCc2ccccc2Cl)c1	inactive
Cc1ccnc(NC(=O)CCNS(=O)(=O)c2ccc(C)c(C)c2)c1	inactive
COc1ccc(CNC(=O)c2ccc3oc(C(C)C)nc3c2)cc1	inactive
COCCN1C(=O)N[C@@H](CCc2ccccc2)[C@H](C(C)=O)[C@H]1C	inactive
COc1ccc(NC(=O)CC2C(=O)NC3CCCCC3N2C(=O)c2ccc(F)cc2)cc1 (centres undefined)	inactive
O=C(CCc1ccccc1)NNC(=O)COc1ccc(Cl)cc1	inactive
O=C(NNC(=O)C(O)c1ccccc1)NC1CCCCC1 (centres undefined)	inactive
COc1ccc(OCC(O)CNC(=O)Nc2ccc(Cl)cc2)cc1 (centres undefined)	inactive
O=C(COc1ccccc1Cl)N1CCCCCCC1	inactive
O=C1CCCc2c1nc(-c1cccc(Cl)c1)n2O	inactive
COc1ccc(CCN(C)C(=O)C2CCCN(Cc3ccc(OC)c(OC)c3)C2)cc1OC (centres undefined)	inactive
COc1cc(C(=O)N(C)Cc2cccc(OC)c2OC)ccc1OCC(=O)Nc1cccc(C(F)(F)F)c1	inactive
CCOc1ccc(S(=O)(=O)NCCC(=O)NCC(C)(C)N2CCOCC2)cc1	inactive
COc1ccc(N(CC(=O)N2CCCCCC2)S(=O)(=O)c2ccccc2)cc1	inactive
O=C(CNS(=O)(=O)c1ccc(Br)s1)N1CCN(C(=O)c2ccco2)CC1	inactive
COC(=O)c1cc(S(=O)(=O)NC2CCN(Cc3ccccc3)CC2)cn1C	inactive
CC1CN(CCCOc2ccccc2-c2ccccc2)CC(C)O1 (centres undefined)	inactive
S=C(Nc1ccc(Br)cc1Cl)NC1CCN(Cc2ccccc2)CC1	57 (active)
CCSc1nc(O)c(C(c2cccc(OC)c2)c2c(O)nc(SCC)[nH]c2=O)c(=O)[nH]1	inactive
OC(CNCCc1ccc(Cl)cc1Cl)COc1ccccc1 (centres undefined)	44 (active)
O=C(NCc1ccccc1)C1=C[C@@H](c2ccccc2)C[C@@H](OCCCCO)O1	inactive
CCOc1ccccc1-c1nc(CN2CCC(C(=O)N3CCOCC3)CC2)c(C)o1	inactive
COc1ccc(-n2nc(C(=O)NCC(=O)N3CCC(C(N)=O)CC3)c3ccccc3c2=O)cc1OC	inactive
COc1ccc(N2C(=O)NC(NS(=O)(=O)c3ccc(Cl)cc3)(C(F)(F)F)C2=O)cc1 (centres undefined)	inactive

Compound	B-score
CC1(C)N=C(c2ccccn2)C(C)(C)N1O	inactive
Cc1cc(C)cc(C(=O)N(CCc2ccccc2)C2=CC3CCC(C2)N3C)c1 (centres undefined)	75 (active)
COc1cccc(CN2CCNC(=O)C2CC(=O)N(C)CCc2ccccn2)c1 (centres undefined)	132 (active)
O=C(NCCc1ccccn1)c1cccnc1Oc1ccc(Cl)cc1	inactive
CC(NC(=S)Nc1ccccc1)C(c1cccs1)N1CCOCC1 (centres undefined)	inactive
Cc1cc(-c2ccc(C)c(S(=O)(=O)NCCCN(Cc3ccccc3)C(C)C)c2)on1	127 (active)
Cc1cc(C)cc(OCC(=O)NC(C)c2ccccc2)c1 (centres undefined)	inactive
CN(CCO)S(=O)(=O)c1ccc2c(c1)C(=O)c1cc(S(=O)(=O)N(C)CCO)ccc1-2	inactive
CN(C)CCCN(C(=O)c1ccc(S(=O)(=O)N2CCCCCC2)cc1)c1nc2cc3c(cc2s1)OCCO3	inactive
Cc1ccc(C(=O)CCC(=O)N(C)CC(=O)Nc2c(Cl)cccc2Cl)cc1	inactive
COc1ccccc1NC(=O)CC(NCCN(C)C)C(=O)O (centres undefined)	inactive
COc1ccc2nc(/N=C(\N)NC(=O)Nc3ccccc3)nc(C)c2c1	inactive
C[C@]1(C(=O)NCCc2c[nH]c3ccccc23)C=C[C@@H](Cc2ccccc2)N1C(=O)c1ccccc1	inactive
CCNS(=O)(=O)c1ccc(CCC(=O)N2CCN(c3ccc(OC)cc3)CC2)cc1	inactive
CCOc1ccc(CN2CCNC(=O)C2CC(=O)NCCCC2CCCC2)cc1 (centres undefined)	inactive
O=C(c1c(F)cccc1F)N1CCN(c2ncc(Br)cn2)CC1	204 (active)
Clc1ccc(COn2c(-c3ccc(Cl)cc3Cl)nc3ncccc32)cc1	80 (active)
COc1cccc(CC2(CO)CCCN(Cc3nc(-c4cccs4)oc3C)C2)c1 (centres undefined)	inactive
O=S1(=O)CC/C(=N\Nc2ccc(F)cc2)c2ccsc21	inactive
COC(=O)N/N=C/c1c[n+]([O-])c2ccccc2[n+]1[O-]	inactive
CCCCn1c(-c2cccc(C)c2)nc2cc3[nH]c(=O)c(C(C)C)nc3cc21	inactive
COc1cc(OC)cc(C(=O)N[C@H](C(=O)OCC(=O)NC(C)c2ccccc2)C(C)C)c1 (some centres undefined)	64 (active)
COc1ccccc1CCNS(=O)(=O)c1cc2c3c(c1)C(C)C(=O)N3CCC2 (centres undefined)	inactive
COc1ccc(-c2nc(CS(=O)(=O)CC(=O)NCc3cccc(Br)c3)c(C)o2)cc1	inactive
COc1cc(OC)c(-n2cc(-c3ccc(Cl)cc3)[nH]c2=O)cc1Cl	63 (active)
CCOc1c2ccc(C(=O)NC3CCCc4ccccc43)cc2nn1CC (centres undefined)	inactive
